Measured values taken from article PMC9290614 (The Journal of Dermatology, 2021).
“And” between values parts separate entries of the source, which are not always exact repeats. Equal values may be shown once. Read-outs that look alike come from different tables or passages of the source.

Columns and labels:
[1] = assay type: in vivo, human; conditions: for Cmin (predose trough): geometric mean (CV% geometric mean); for AUC / AUC(0-t) / Cmax / Vd/F / half-life / Tmax: human, plasma, oral; for Tmax: median (minimum, maximum)
[2] = Population PK; assay type: in vivo, human; conditions: for AUC: human, plasma, oral, Median week 16 apremilast exposure (AUCτ,ss) derived from the PPK model, all subjects
Outline: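 Pooled plasma levels came from healthy or patient subjects: single oral 20–50 mg or multiple 30/50 mg b.i.d. in phase 1, plus phase 2b/3 psoriasis studies, including Japanese sparse/intensive samples at weeks 8–24. After below-LOQ exclusion, 5704 samples remained. Base model: CL/F, first-order Ka, absorption lag, Vc/F, mixed residual error. Tested covariates included age, sex, race, bodyweight and smoking.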

[3] = test system: subjects with moderate to severe psoriasis; experiment: Exposure-response; assay type: in vivo, human; conditions: for Predicted probability of achieving sPGA response (0 or 1) at week 16: non-Japanese, placebo 5.0%; for Predicted probability of achieving PASI-75 response at week 16: placebo 6.1%; for Predicted probability of achieving PASI-50 response at week 16: placebo 20.0%; for sPGA Probability: at race-specific median AUCτ,ss; for Predicted probability of sPGA response (0 or 1): typical model-derived exposure, Japanese subjects, placebo 14.1%
[4] = test system: subjects with moderate to severe psoriasis; conditions: cited from earlier work
[5] = predominantly Caucasian healthy subjects, mean [SD]; cited from earlier work
[6] = test system: CYP3A4; conditions: multiple p.o. doses of rifampicin (strong CYP3A4 induction); cited from earlier work
[7] = test system: plasma IL-17A, IL-17F, and IL-22; conditions: 30 mg b.i.d., PSOR-009 (ESTEEM 2) and PSOR-011 PD subsets; cited from earlier work
[8] = 10 mg b.i.d., median exposure 1065.4 ng·h/mL
[9] = 20 mg b.i.d., median exposure 2030.6 ng·h/mL
[10] = 30 mg b.i.d., median exposure 3169.2 ng·h/mL
[11] = PSOR-008/ESTEEM 1, 30 mg b.i.d.
[12] = PSOR-011, Japanese subjects, 30 mg b.i.d.

Cmin (predose trough) ([1]; Japanese subjects, 20 mg b.i.d., week 20, n = 21): 91 ng/mL and 90.8 (50.1) ng/mL
Cmin (predose trough) ([1]; Japanese subjects, 30 mg b.i.d., week 20, n = 20): 104 ng/mL and 104 (66.6) ng/mL
Increase of mean AUCτ and Cmax with increase in dose ([1]; Japanese subjects, dose from 20 to 30 mg b.i.d.): ~ 1.2 times
AUC ([1]; 20 mg): 1960 ng·h/mL
AUC(0-t) ([1]; 20 mg): 1600 ng·h/mL
Cmax ([1]; 20 mg): 304 ng/mL
Vd/F ([1]; 20 mg): 68 L
half-life ([1]; 20 mg): 4.31 h
Tmax ([1]; 20 mg, Japanese subjects, 20 mg b.i.d., week 20, n = 21): ~2 h
AUC ([1]; 30 mg): 2400 ng·h/mL
AUC(0-t) ([1]; 30 mg): 1970 ng·h/mL
Cmax ([1]; 30 mg): 374 ng/mL
Vd/F ([1]; 30 mg): 83.1 L
half-life ([1]; 30 mg): 4.06 h
Tmax ([1]; 30 mg, Japanese subjects, 30 mg b.i.d., week 20, n = 20): ~2 h
Clearance faster than in a typical 45-year-old [2]: 14%
Clearance slower than in a 45-year-old ([2]; 80-year-old): 8%
Vc/F greater than in a typical 82-kg individual ([2]; 102-kg individual): approximately 14%
CL/F, typical value (RSE %) ([2]; final PPK model): 9.25 (3.4) L/h
Clearance faster in Japanese versus non-Japanese individuals ([2]; final PPK model): approximately 17%
Ka, first-order rate of absorption, typical value (RSE %) ([2]; final PPK model): 1.83 (11.7) h^−1
Lag time of absorption, typical value (RSE %) ([2]; final PPK model): 0.290 (11.7) h
Reduction of CL/F in subjects with psoriasis compared with healthy subjects ([2]; final PPK model): approximately 17%
Vc/F, typical value (RSE %) ([2]; final PPK model): 115 (2.2) L
AUC ([2]; 20 mg, 20 mg b.i.d.): 2030 ng·h/mL
AUC ([2]; 30 mg, 30 mg b.i.d.): 3170 ng·h/mL
Compound: CCOc1cc([C@@H](CS(C)(=O)=O)N2C(=O)c3cccc(NC(C)=O)c3C2=O)ccc1OC [apremilast]
Predicted probability of achieving sPGA response (0 or 1) at week 16 [3, 8]: 16.2%
Predicted probability of achieving PASI-75 response at week 16 [3, 8]: 19.0%
Predicted probability of achieving PASI-50 response at week 16 [3, 8]: 43.8%
sPGA Probability ([3]; 20 mg BID, Caucasian): 23.2%
sPGA Probability ([3]; 20 mg BID, Japanese): 32.9%
Predicted probability of achieving sPGA response (0 or 1) at week 16 [3, 9]: 22.7%
Predicted probability of achieving PASI-75 response at week 16 [3, 9]: 28.6%
Predicted probability of achieving PASI-50 response at week 16 [3, 9]: 55.3%
Predicted probability of sPGA response (0 or 1) ([3]; 20 mg b.i.d.): 33.8%
sPGA Probability ([3]; 30 mg BID, Caucasian): 27.5%
sPGA Probability ([3]; 30 mg BID, Japanese): 36.3%
Predicted probability of achieving sPGA response (0 or 1) at week 16 [3, 10]: 27.3%
Predicted probability of achieving PASI-75 response at week 16 [3, 10]: 36.5%
Predicted probability of achieving PASI-50 response at week 16 [3, 10]: 62.8%
Predicted probability of sPGA response (0 or 1) ([3]; 30 mg b.i.d.): 37.5%
Rate of PASI-75 response at week 16 ([4]; PSOR-005, 30 mg b.i.d.): 40.9%
Rate of sPGA response (0 or 1) at week 16 ([4]; PSOR-005, 30 mg b.i.d.): 33.0%
Treatment effect (difference in proportions between apremilast 30 mg b.i.d. and placebo), PASI-75 ([4]; PSOR-005): 35.2%
Treatment effect (difference in proportions between apremilast 30 mg b.i.d. and placebo), sPGA response ([4]; PSOR-005): 21.1%
Rate of PASI-75 response at week 16 [4, 11]: 33.1%
Rate of sPGA response (0 or 1) at week 16 [4, 11]: 21.7%
Treatment effect (difference in proportions between apremilast 30 mg b.i.d. and placebo), PASI-75 ([4]; PSOR-008/ESTEEM 1): 27.8%
Treatment effect (difference in proportions between apremilast 30 mg b.i.d. and placebo), sPGA response ([4]; PSOR-008/ESTEEM 1): 17.8%
Rate of PASI-75 response at week 16 [4, 12]: 28.2%
Rate of sPGA response (0 or 1) at week 16 [4, 12]: 29.6%
Treatment effect (difference in proportions between apremilast 30 mg b.i.d. and placebo), PASI-75 ([4]; PSOR-011): 21.1%
Treatment effect (difference in proportions between apremilast 30 mg b.i.d. and placebo), sPGA response ([4]; PSOR-011): 20.8%
AUC0-∞ [5]: 3270 [1081] ng·h/mL
Cmax [5]: 298 [81.4] ng/mL
Decrease in apremilast exposure [6]: ~72%
Increase in apremilast clearance [6]: 3.6 times
Effect on plasma IL-17A, IL-17F, and IL-22 [7]: significantly reduced
